This is an account of results in ChEMBL document CHEMBL1821586, “Identification and biological activities of new taccalonolide microtubule stabilizers” (J Med Chem, 2011).

The structures appear in SMILES notation. Calls of active or inactive are those of the source. No cut-off for these calls is given here.

A short description of data set [1]: Antitumor activity against mouse 16/C cells allografted in mouse B6C3F1 assessed as gross log cell killing at 56 mg/kg, iv administered on days 1,4,6 and day 8 or 9 relative to control. The data set is classed as functional. An outline of the steps: (§1)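 Mammary 16/C tumor fragments implanted bilaterally s.c. in female B6C3F1 mice on day 0, 5 mice/group. Taccalonolides in 50% DMSO:50% Cremophor stock, diluted with sterile water, given i.v. in 0.2 ml on days 1, 4, 6, plus one dose 2–3 days later (A, N) or further doses days 8, 9, 11 (E). Tumor mass = length × width²/2, measured 2–3 times weekly. Gross log cell kill = (T-C)/3.32 × Td, with T-C the days to 1000 mg.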

Data set [2] is described as follows: Antitumor activity against mouse 16/C cells allografted in mouse B6C3F1 assessed as delay in tumor growth at 56 mg/kg, iv administered on days 1,4,6 and day 8 or 9 relative to control. It counts as functional. An outline of the steps:
(§2)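 Mammary 16/C fragments implanted s.c. bilaterally in female B6C3F1 mice on day 0, 5 mice/group, IV dosing in 0.2 ml. Tumors measured 2–3 times weekly. T-C = median days for treated vs control tumors to reach 1000 mg. Gross log cell kill = (T-C)/3.32×Td, with Td the doubling time from a log-linear fit of control tumor growth.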

Data set [3] concerns HeLa. Kind of data set: Antiproliferative activity against human HeLa cells after 48 hrs by SRB assay. The data set is classed as functional, cell-based. An outline of the steps: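 HeLa cells grown in BME with 10% FBS and 50 µg/ml gentamicin, drug-treated 48 h, proliferation read by SRB assay.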
For orientation: The SRB assay estimates cell density from bound dye.

Data set [4] is described as follows: Antitumor activity against mouse 16/C cells allografted in mouse B6C3F1 assessed as decrease in tumor mass at 40 mg/kg, iv administered on days 1,4,6 and day 8 or 9 relative to control. It counts as functional. The gist of the method:
(§3)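 Female B6C3F1 mice (mean 19.3 ± 1.0 g) carried bilateral s.c. Mammary 16/C tumor fragments implanted day 0, 5 mice/group. […] All were given IV in 0.2 ml. Tumor mass = L×W²/2, measured 2–3 times weekly. %T/C = treated/control median mass, zeros included, taken when control tumors reach ~700–1200 mg.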

Data set [5] concerns HeLa. Kind of data set: Inhibition of beta tubulin in human HeLa cells assessed asultiple abnormal mitotic spindle formation at 3.5 uM after 18 hrs by immunofluorescence analysis. It counts as cell-based.
In data set [6] the test system is HeLa. As to the kind of experiment: Induction of interphase microtubule bundling in human HeLa cells at 3.5 uM after 18 hrs by indirect immunofluorescence analysis. The data set is classed as cell-based.
For data set [7], the system named is Mus musculus. As to the kind of experiment: Toxicity in B6C3F1 mouse allografted with mouse 16/C cells assessed as mean body weight loss at 40 mg/kg, iv administered on days 1,4,6 and day 8 or 9 (reference value: -2.2%). It counts as organism-based. Set-up: dose 40 mg/kg, route intravenous. The conditions noted are these: in vivo.
In data set [8] the test system is HeLa. Kind of data set: Cell cycle arrest in human HeLa cells assessed as accumulation of cells at G2/M phase at 3.5 uM after 18 hrs by flow cytometric analysis. It counts as functional, cell-based. An outline of the steps: (§4)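 DNA stained with propidium iodide (Krishan's reagent); DNA content measured by flow cytometry and plotted as PI intensity vs events.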
(Flow cytometry measures light scatter and fluorescence of single cells or particles in a stream.)

A short description of data set [9]: Antitumor activity against mouse 16/C cells allografted in mouse B6C3F1 assessed as decrease in tumor mass at 56 mg/kg, iv administered on days 1,4,6 and day 8 or 9 relative to control. The data set is classed as functional. The gist of the method: as §3
Data set [10] relates to Mus musculus. Kind of data set: Toxicity in B6C3F1 mouse allografted with mouse 16/C cells assessed as mean body weight loss at 56 mg/kg, iv administered on days 1,4,6 and day 8 or 9 (reference value: -2.2%). Set-up: dose 56 mg/kg, route intravenous. The data set is classed as organism-based. Conditions: in vivo.
Data set [11] in a line: Toxicity in B6C3F1 mouse allografted with mouse 16/C cells assessed as lethality at 56 mg/kg, iv. The data set is classed as organism-based. Set-up: dose 56 mg/kg, route intravenous. Conditions: in vivo, read-out: Activity.
Data set [12] can be described thus: Antitumor activity against mouse 16/C cells allografted in mouse B6C3F1 assessed as gross log cell killing at 40 mg/kg, iv administered on days 1,4,6 and day 8 or 9 relative to control. It counts as functional. The gist of the method:
as §1

Data set [13] in a line: Antitumor activity against mouse 16/C cells allografted in mouse B6C3F1 assessed as delay in tumor growth at 40 mg/kg, iv administered on days 1,4,6 and day 8 or 9 relative to control. It counts as functional. An outline of the steps: as §2
Data set [14] is described as follows: Antitumor activity against mouse 16/C cells allografted in mouse B6C3F1 assessed as delay in tumor growth at 20 mg/kg, iv administered on days 1,4,6 and day 8 or 9 relative to control. It counts as functional. The gist of the method: as §2
The nature of data set [15]: Antitumor activity against mouse 16/C cells allografted in mouse B6C3F1 assessed as decrease in tumor mass at 36 mg/kg, iv administered on days 1,4,6 and day 8 or 9 relative to control. It counts as functional. An outline of the steps: as §3
A short description of data set [16]: Antitumor activity against mouse 16/C cells allografted in mouse B6C3F1 assessed as decrease in tumor mass at 20 mg/kg, iv administered on days 1,4,6 and day 8 or 9 relative to control. It counts as functional. An outline of the steps:
as §3

A short description of data set [17]: Toxicity in B6C3F1 mouse allografted with mouse 16/C cells assessed as lethality at 20 mg/kg, iv administered on days 1,4,6 and day 8 or 9 measured after 12 days relative to control. The data set is classed as organism-based. Further details: dose 20 mg/kg, route intravenous. Conditions: in vivo, read-out: Activity. An outline of the steps:
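Female B6C3F1 mice, 5 per group, bore bilateral s.c. Mammary 16/C fragments. Taccalonolides in DMSO:Cremophor diluted with water were given i.v. on days 1, 4, 6 plus a later dose (A, N) or days 8, 9, 11 (E). Mice were weighed and observed daily, and lethality was recorded per group.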

Data set [18] relates to HeLa. Kind of data set: Inhibition of beta tubulin in human HeLa cells assessed asultiple abnormal mitotic spindle formation at 1.3 uM after 18 hrs by immunofluorescence analysis. The data set is classed as cell-based.
The subject of data set [19] is Mus musculus. Kind of data set: Toxicity in B6C3F1 mouse allografted with mouse 16/C cells assessed as mean body weight loss at 20 mg/kg, iv administered on days 1,4,6 and day 8 or 9 (reference value: -2.2%). The data set is classed as organism-based. Set-up: dose 20 mg/kg, route intravenous. The conditions noted are these: in vivo.
The nature of data set [20]: Antitumor activity against mouse 16/C cells allografted in mouse B6C3F1 assessed as delay in tumor growth at 36 mg/kg, iv administered on days 1,4,6 and day 8 or 9 relative to control. It counts as functional. An outline of the steps:
as §2

Data set [21] can be described thus: Antitumor activity against mouse 16/C cells allografted in mouse B6C3F1 assessed as gross log cell killing at 20 mg/kg, iv administered on days 1,4,6 and day 8 or 9 relative to control. The data set is classed as functional. The gist of the method:
as §1

The subject of data set [22] is HeLa. Kind of data set: Induction of interphase microtubule bundling in human HeLa cells at 1.3 uM after 18 hrs by indirect immunofluorescence. The data set is classed as cell-based.
Data set [23] concerns HeLa. Kind of data set: Cell cycle arrest in human HeLa cells assessed as accumulation of cells at G2/M phase at 1.3 uM after 18 hrs by flow cytometric analysis. It counts as functional, cell-based. The gist of the method:
as §4

The test system of data set [24] is Mus musculus. As to the kind of experiment: Toxicity in B6C3F1 mouse allografted with mouse 16/C cells assessed as mean body weight loss at 36 mg/kg, iv administered on days 1,4,6 and day 8 or 9 (reference value: -2.2%). It counts as organism-based. Set-up: dose 36 mg/kg, route intravenous. The conditions noted are these: in vivo.
The nature of data set [25]: Antitumor activity against mouse 16/C cells allografted in mouse B6C3F1 assessed as gross log cell killing at 36 mg/kg, iv administered on days 1,4,6 and day 8 or 9 relative to control. The data set is classed as functional. An outline of the steps:
as §1

Consider `CC(=O)O[C@@H]1[C@H]2[C@H]3[C@H]([C@H](OC(C)=O)[C@H](OC(C)=O)[C@]2(C)[C@@H]2[C@@H]1[C@]1(C)C(=C[C@H]2C)OC(=O)[C@@]1(C)O)[C@]1(C)[C@H](C[C@@H]2O[C@@H]2[C@@H]1OC(C)=O)C(=O)[C@@H]3O` [TACCALONOLIDE A], for which the LCK in data set [1] amounted to 4; in data set [12] it was 1. In addition, the values for the Time in data set [2] and in [13] were 16 days and 4 days, respectively. For the same compound, the IC50 (as a rule, the concentration at which inhibition is half-maximal) with HeLa [3] was found to be 594 nM. The T/C (usually the result in the treated group divided by that in the control group, in per cent) worked out at 24% in data set [4] and 0% in [9]. Further, the inhibition entry in the data set on HeLa [5] was “Active”. The result in the data set with HeLa [6] and in the data set on HeLa [8] was Active. Further, the Activity is reported as -6.3% in the data set with Mus musculus [7] and -16.7% in the data set with Mus musculus [10]. The mortality in data set [11] stood at 20%.
Regarding `CC(=O)O[C@H]1C[C@H]2[C@H]([C@@H]3[C@@H](O)[C@@H]4[C@H]([C@H](C)C=C5OC(=O)[C@@](C)(O)[C@@]54C)[C@]31C)[C@@H](O)C(=O)[C@H]1C[C@@H]3O[C@@H]3[C@H](OC(C)=O)[C@@]12C` [TACCALONOLIDE N], the Time in data set [14] was found to be 1 days; in data set [20] it was 5 days. The compound further had an IC50 in the data set with HeLa [3] of 247 nM. For the same compound, the results for the T/C in [15] and in [16] were 0% and 43%, respectively. Also, in data set [17], the mortality at 288 h was 0%. Besides, the inhibition result in the data set on HeLa [18] was “Active”. Moreover, the Activity in the data set with Mus musculus [19] is listed as -2.1%; in the data set with Mus musculus [24], -8.2%. Further, the values for the LCK in [21] and in data set [25] were 0.25 and 1.25, respectively. The outcome with HeLa [22] and in the data set on HeLa [23] was Active.
